Laboratory results reported in ChEMBL document CHEMBL3616379, “From carbohydrates to drug-like fragments: Rational development of novel α-amylase inhibitors” (Bioorg Med Chem, 2015).
Calls of active or inactive are those of the source. No cut-off for these calls is given here.

Tests used:
[1] = biological target: Alpha-amylase type A isozyme (Hordeum vulgare, UniProt P00693); test: Inhibition of recombinant barley alpha-amylase isozyme-1 using DP17 amylose as substrate preincubated for 5 mins followed by substrate addition by copper-bicinchoninate method
Pancreatic alpha-amylase [2] = biological target: T1, Pancreatic alpha-amylase (Sus scrofa, UniProt P00690); test: Inhibition of porcine pancreatic alpha-amylase using DP17 amylose as substrate preincubated for 5 mins followed by substrate addition by copper-bicinchoninate method
T1 sequence (P00690 whole entry): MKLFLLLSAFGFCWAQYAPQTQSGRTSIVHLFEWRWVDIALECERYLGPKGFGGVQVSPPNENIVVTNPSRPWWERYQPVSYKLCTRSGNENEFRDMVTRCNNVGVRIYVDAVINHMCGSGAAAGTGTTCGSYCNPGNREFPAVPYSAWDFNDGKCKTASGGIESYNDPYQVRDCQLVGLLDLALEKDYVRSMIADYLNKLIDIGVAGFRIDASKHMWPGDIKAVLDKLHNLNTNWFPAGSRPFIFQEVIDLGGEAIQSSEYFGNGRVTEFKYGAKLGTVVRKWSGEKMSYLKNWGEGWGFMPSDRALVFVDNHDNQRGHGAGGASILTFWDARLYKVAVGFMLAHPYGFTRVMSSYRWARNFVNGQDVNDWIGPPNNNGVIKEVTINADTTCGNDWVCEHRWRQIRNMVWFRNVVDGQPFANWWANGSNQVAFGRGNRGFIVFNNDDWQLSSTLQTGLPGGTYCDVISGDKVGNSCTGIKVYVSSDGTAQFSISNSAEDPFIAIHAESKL

[3] = biological target: Heat shock protein HSP 90-beta (Homo sapiens, UniProt P08238); test: Inhibition of HSP90 (unknown origin)
[4] = biological target: T2, Alpha-amylase 1A (Homo sapiens) (UniProt P0DUB6); test: Inhibition of human salivary alpha-amylase using GalG2CNP as substrate at 200 uM by UV-Vis spectrophotometric analysis
T2 sequence (whole entry): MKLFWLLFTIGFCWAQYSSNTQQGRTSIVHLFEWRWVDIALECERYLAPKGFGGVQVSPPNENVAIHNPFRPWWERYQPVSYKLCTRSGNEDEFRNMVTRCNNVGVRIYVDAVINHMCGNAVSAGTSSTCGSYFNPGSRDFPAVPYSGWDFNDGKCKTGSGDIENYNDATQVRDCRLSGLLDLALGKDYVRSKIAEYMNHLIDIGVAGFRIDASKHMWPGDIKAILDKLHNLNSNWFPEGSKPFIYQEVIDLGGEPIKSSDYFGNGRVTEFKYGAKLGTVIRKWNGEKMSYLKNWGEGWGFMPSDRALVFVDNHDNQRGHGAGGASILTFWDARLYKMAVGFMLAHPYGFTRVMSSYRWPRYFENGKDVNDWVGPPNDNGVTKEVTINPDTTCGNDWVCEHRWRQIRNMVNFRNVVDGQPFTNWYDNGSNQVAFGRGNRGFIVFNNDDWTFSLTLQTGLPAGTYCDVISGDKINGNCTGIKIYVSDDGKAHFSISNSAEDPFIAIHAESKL
Procedure, shortened: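 Single-concentration test at 200 μM inhibitor against human salivary α-amylase (2 nM) with GalG2CNP substrate, 50 mM MES pH 6.0 containing 5 mM Ca(OAc)2, 51.5 mM NaCl, 152 mM NaN3, 37°C. Chloronitrophenol liberation monitored continuously at 400 nm by UV-Vis spectrophotometry.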

Pancreatic alpha-amylase [5] = biological target: T1, Pancreatic alpha-amylase; test: Inhibition of porcine pancreatic alpha-amylase using soluble starch as substrate after 30 mins by Bernfeld method

Chain of Heat shock protein HSP 90-beta (P08238 whole entry): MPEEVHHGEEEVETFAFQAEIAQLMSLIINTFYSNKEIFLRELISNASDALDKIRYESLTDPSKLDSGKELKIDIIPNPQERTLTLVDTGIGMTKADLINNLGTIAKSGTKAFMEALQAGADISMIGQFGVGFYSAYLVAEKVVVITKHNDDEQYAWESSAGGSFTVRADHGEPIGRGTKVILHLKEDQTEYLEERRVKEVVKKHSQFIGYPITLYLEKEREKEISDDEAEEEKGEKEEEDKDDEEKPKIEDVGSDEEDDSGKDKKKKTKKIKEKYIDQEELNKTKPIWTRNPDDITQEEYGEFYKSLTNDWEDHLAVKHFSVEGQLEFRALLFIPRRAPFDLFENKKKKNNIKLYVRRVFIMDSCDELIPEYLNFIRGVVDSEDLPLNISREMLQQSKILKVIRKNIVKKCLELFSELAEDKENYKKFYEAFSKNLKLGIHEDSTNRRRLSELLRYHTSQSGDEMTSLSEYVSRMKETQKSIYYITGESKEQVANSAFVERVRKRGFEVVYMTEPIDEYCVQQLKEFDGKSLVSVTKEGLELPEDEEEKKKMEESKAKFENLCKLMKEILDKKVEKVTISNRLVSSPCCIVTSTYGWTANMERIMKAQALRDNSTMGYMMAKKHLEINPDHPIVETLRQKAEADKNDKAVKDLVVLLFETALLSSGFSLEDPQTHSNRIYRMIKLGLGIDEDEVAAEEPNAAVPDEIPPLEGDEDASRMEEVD
Chain of Alpha-amylase type A isozyme (P00693 whole entry): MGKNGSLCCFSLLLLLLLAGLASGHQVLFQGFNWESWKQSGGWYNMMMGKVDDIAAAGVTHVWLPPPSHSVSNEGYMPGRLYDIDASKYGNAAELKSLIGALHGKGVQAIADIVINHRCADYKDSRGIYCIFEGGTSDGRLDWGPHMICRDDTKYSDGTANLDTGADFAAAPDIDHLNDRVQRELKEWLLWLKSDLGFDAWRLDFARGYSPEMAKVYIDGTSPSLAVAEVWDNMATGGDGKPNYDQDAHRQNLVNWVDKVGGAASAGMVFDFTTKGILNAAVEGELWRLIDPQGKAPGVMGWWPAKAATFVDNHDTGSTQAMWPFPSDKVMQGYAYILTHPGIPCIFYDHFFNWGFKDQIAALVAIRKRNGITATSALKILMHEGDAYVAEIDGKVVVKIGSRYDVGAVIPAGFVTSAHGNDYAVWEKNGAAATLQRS

Compound: O=S(=O)(O)O[C@@H](CO)[C@@H](O)CN1C[C@@H](O)[C@H](O)[C@H]1CO
- Ki [1]: < 10000 µM
- Ki (Pancreatic alpha-amylase [2]): < 10000 µM

Compound: CCc1cc(C(=O)Cn2cnc3ccccc32)c(O)cc1O
- IC50 [3]: > 50 µM
- inhibition [4]: inactive

Compound: O=C(/C=C/c1ccccc1)c1ccccc1 [CHALCONE]
- Ki (Pancreatic alpha-amylase [5]): 48 µM
